Experimental data: ChEMBL document CHEMBL2346664, “Synthesis, characterization and in vitro anticancer evaluation of novel 1,2,4-triazolin-3-one derivatives” (2013)

Columns and labels:
Assay type in all cases: functional
IGROV-1 = assay: Growth inhibition of human IGROV1 cells after 48 hrs by sulforhodamine B assay; details: IGROV-1, 48 h
Outline: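 NCI 60-cell-line five-dose screen. Cells were plated at 5,000–40,000/well by doubling time and grown 24 h at 37 °C, 5% CO2. Time-zero plates were TCA-fixed. Drug from DMSO stock was tested at 0.01, 0.1, 1, 10 and 100 µM final for 48 h continuous exposure. Read-out was SRB at 515 nm. GI50 is the concentration giving 50% reduction in net protein increase versus untreated control.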

DU-145 = assay: Growth inhibition of human DU145 cells assessed as cell growth at 10 '-5 M after 48 hrs by sulforhodamine B assay; details: DU-145, 48 h, read-out: Activity
A549 [1] = assay: Growth inhibition of human A549 cells assessed as cell growth at 10 '-8 M after 48 hrs by sulforhodamine B assay; details: A549, 48 h, read-out: Activity
Outline: (§1)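 Percent growth at each of the five concentrations of the 48 h continuous-exposure NCI SRB screen. Drug stocks were in DMSO at 400× the top final concentration and diluted in medium with gentamicin. Growth was calculated as [(Ti-Tz)/(C-Tz)]×100 when Ti ≥ Tz, or [(Ti-Tz)/Tz]×100 when Ti < Tz. Tz plates were fixed at drug addition; untreated wells served as control. Absorbance was read at 515 nm.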

SF-268 [2] = assay: Growth inhibition of human SF268 cells assessed as cell growth at 10 '-6 M after 48 hrs by sulforhodamine B assay; details: SF-268, 48 h, read-out: Activity
A549 [3] = assay: Growth inhibition of human A549 cells assessed as cell growth at 10 '-4 M after 48 hrs by sulforhodamine B assay; details: A549, 48 h, read-out: Activity; outline: as §1
CAKI-1 = assay: Growth inhibition of human CAKI-1 cells assessed as cell growth at 10 '-8 M after 48 hrs by sulforhodamine B assay; details: CAKI-1, 48 h, read-out: Activity; outline: as §1
[4] = Growth inhibition of human EKVX cells assessed as cell growth at 10 '-6 M after 48 hrs by sulforhodamine B assay; details: read-out: Activity
MDA-MB-468 = assay: Growth inhibition of human MDA-MB-468 cells assessed as cell growth at 10 '-8 M after 48 hrs by sulforhodamine B assay; details: MDA-MB-468, 48 h, read-out: Activity
SF-268 [5] = assay: Growth inhibition of human SF268 cells assessed as growth inhibition at 10 uM after 48 hrs by sulforhodamine B assay; details: SF-268, 48 h, read-out: GI
NCI-H460 = assay: Growth inhibition of human NCI-H460 cells assessed as cell growth at 10 '-7 M after 48 hrs by sulforhodamine B assay; details: NCI-H460, 48 h, read-out: Activity
UO-31 = assay: Growth inhibition of human UO31 cells assessed as cell growth at 10 '-6 M after 48 hrs by sulforhodamine B assay; details: UO-31, 48 h, read-out: Activity
SK-MEL-28 = assay: Growth inhibition of human SK-MEL-28 cells assessed as cell growth at 10 '-4 M after 48 hrs by sulforhodamine B assay; details: SK-MEL-28, 48 h, read-out: Activity
SK-MEL-5 = assay: Growth inhibition of human SK-MEL-5 cells assessed as cell growth at 10 '-7 M after 48 hrs by sulforhodamine B assay; details: SK-MEL-5, 48 h, read-out: Activity
[6] = Growth inhibition of human NCI-ADR-RES cells assessed as cell growth at 10 '-5 M after 48 hrs by sulforhodamine B assay; details: read-out: Activity
HOP-62 = assay: Growth inhibition of human HOP62 cells assessed as cell growth at 10 '-8 M after 48 hrs by sulforhodamine B assay; details: HOP-62, 48 h, read-out: Activity
HCT-15 = assay: Growth inhibition of human HCT15 cells assessed as cell growth at 10 '-5 M after 48 hrs by sulforhodamine B assay; details: HCT-15, 48 h, read-out: Activity
MDA-MB-231 = assay: Growth inhibition of human MDA-MB-231 cells assessed as cell growth at 10 '-4 M after 48 hrs by sulforhodamine B assay; details: MDA-MB-231, 48 h, read-out: Activity
U-251 = assay: Growth inhibition of human U251 cells assessed as cell growth at 10 '-6 M after 48 hrs by sulforhodamine B assay; details: U-251, 48 h, read-out: Activity
UACC-62 = assay: Growth inhibition of human UACC62 cells assessed as cell growth at 10 '-5 M after 48 hrs by sulforhodamine B assay; details: UACC-62, 48 h, read-out: Activity
Malme-3M [7] = assay: Growth inhibition of human MALME-3M cells assessed as cell growth at 10 '-5 M after 48 hrs by sulforhodamine B assay; details: read-out: Activity
PC-3 = assay: Growth inhibition of human PC3 cells assessed as cell growth at 10 '-5 M after 48 hrs by sulforhodamine B assay; details: PC-3, 48 h, read-out: Activity
RPMI-8226 = assay: Growth inhibition of human RPMI8226 cells assessed as cell growth at 10 '-4 M after 48 hrs by sulforhodamine B assay; details: RPMI-8226, 48 h, read-out: Activity
K562 = assay: Growth inhibition of human K562 cells assessed as cell growth at 10 '-5 M after 48 hrs by sulforhodamine B assay; details: K562, 48 h, read-out: Activity
[8] = Growth inhibition of human EKVX cells assessed as cell growth at 10 '-8 M after 48 hrs by sulforhodamine B assay; details: read-out: Activity
RXF 393 = assay: Growth inhibition of human RXF393 cells assessed as cell growth at 10 '-4 M after 48 hrs by sulforhodamine B assay; details: RXF 393, 48 h, read-out: Activity
HL-60(TB) = assay: Growth inhibition of human HL-60(TB) cells assessed as cell growth at 10 '-8 M after 48 hrs by sulforhodamine B assay; details: HL-60, 48 h, read-out: Activity
Outline: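 Five-dose NCI protocol with final concentrations of 0.01–100 µM and drug diluted from a DMSO stock (400× the top concentration) in medium with gentamicin. Cells were pre-incubated 24 h, then exposed 48 h at 37 °C. Suspension cells were fixed with 16% final TCA, SRB-stained and read at 515 nm. Percentage growth at each level was [(Ti−Tz)/(C−Tz)]×100, or [(Ti−Tz)/Tz]×100 when Ti < Tz.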

[9] = Growth inhibition of human EKVX cells assessed as cell growth at 10 '-7 M after 48 hrs by sulforhodamine B assay; details: read-out: Activity
[10] = Growth inhibition of human Hs 578T cells assessed as growth inhibition at 10 uM after 48 hrs by sulforhodamine B assay; details: read-out: GI
Malme-3M [11] = assay: Growth inhibition of human MALME-3M cells assessed as growth inhibition at 10 uM after 48 hrs by sulforhodamine B assay; details: read-out: GI
SF-268 [12] = assay: Growth inhibition of human SF268 cells assessed as cell growth at 10 '-5 M after 48 hrs by sulforhodamine B assay; details: SF-268, 48 h, read-out: Activity

Cc1cc(=O)oc2cc(OCCn3c(C)nn(-c4ccc(Cl)cc4)c3=O)ccc12
GI50 (IGROV-1): 3.5 µM | TGI (IGROV-1): > 1 µM | growth at 10 µM (DU-145): 18% | growth at 0.01 µM (A549 [1]): 97% | growth at 1 µM (SF-268 [2]): 87% | growth at 100 µM (A549 [3]): 27% | growth at 0.01 µM (CAKI-1): 97% | growth at 1 µM [4]: 88% | growth at 0.01 µM (MDA-MB-468): 94% | inhibition of growth at 10 µM (SF-268 [5]): 49.7% | growth at 0.1 µM (NCI-H460): 99% | growth at 1 µM (UO-31): 74% | growth at 100 µM (SK-MEL-28): 33% | growth at 0.1 µM (SK-MEL-5): 92% | growth at 10 µM [6]: 10% | growth at 0.01 µM (HOP-62): 101% | growth at 10 µM (HCT-15): 20% | growth at 100 µM (MDA-MB-231): 11% | growth at 1 µM (U-251): 87% | growth at 10 µM (UACC-62): 24% | growth at 10 µM (Malme-3M [7]): 28% | growth at 10 µM (PC-3): 48% | growth at 100 µM (RPMI-8226): 45% | growth at 10 µM (K562): 23% | growth at 0.01 µM [8]: 96% | growth at 100 µM (RXF 393): -21% | growth at 0.01 µM (HL-60(TB)): 101% | growth at 0.1 µM [9]: 90% | inhibition of growth at 10 µM [10]: 65.2% | inhibition of growth at 10 µM (Malme-3M [11]): 67.1% | growth at 10 µM (SF-268 [12]): 52%
